Laboratory results as given in ChEMBL document CHEMBL1122410, “Synthesis of 3,6-bis(aminoalkoxy)acridines and their effect on the immune System” (1983).
Active and inactive are the calls of the source. The rule behind the calls is not given here.

How the values were obtained:
Ovis aries [1] = experiment: Antibody stimulation by serum hemagglutininin titer over the titer for the infected placebo-treated control in sheep red blood cells at 50 mg/Kg of dose; value is 1024/32; type: functional
Mus musculus [2] = experiment: Efficacy against a lethal virus challenge with an interferon sensitive virus, columbia SK was evaluated 14 days postinfection (oral dosing) as number of mice survived out of 15 tested; type: functional
Mus musculus [3] = experiment: Percent reduction in spleen weight in mice as compared to infected untreated controls at 50 mg/kg; type: functional
In short: (§1)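 In BALB/c mice infected ip with Rauscher leukemia virus (same-sex, ≥18 g), compound was given orally in 0.2% Noble agar/saline on days 6, 7 and 8 at 25–200 mg/kg. Animals were weighed on day 14. Spleen weight is expressed as percent reduction versus infected placebo-treated controls, and ≥50% reduction counts as active.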

Ovis aries [4] = experiment: Antibody stimulation by serum hemagglutininin titer over the titer for the infected placebo-treated control in sheep red blood cells at 25 mg/Kg of dose; value is 32/16; type: functional
Mus musculus [5] = experiment: Percent reduction in spleen weight in mice as compared to infected untreated controls at 100 mg/kg; type: functional; in short: as §1
Mus musculus [6] = experiment: Percent reduction in spleen weight in mice as compared to infected untreated controls at 25 mg/kg; type: functional
In short: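 BALB/c mice of the same sex, weighing at least 18 g and within a 3 g range, were inoculated ip with Rauscher leukemia virus as a 20% (w/v) spleen extract, five per group. Compound in 0.2% Noble agar/saline was given orally on days 6, 7 and 8, with SRBC ip on day 7. Mice were weighed on day 14, and percent spleen-weight reduction was taken versus infected placebo-treated controls.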

Ovis aries [7] = species on record: Ovis aries; experiment: Antibody stimulation by serum hemagglutininin titer over the titer for the infected placebo-treated control in sheep red blood cells; value is 128/16; type: functional
Ovis aries [8] = experiment: Antibody stimulation by serum hemagglutininin titer over the titer for the infected placebo-treated control in sheep red blood cells at 100 mg/Kg of dose; value is 32/16; type: functional
Ovis aries [9] = experiment: Antibody stimulation by serum hemagglutininin titer over the titer for the infected placebo-treated control in sheep red blood cells at 100 mg/Kg of dose; value is 64/16; type: functional
Mus musculus [10] = species on record: Mus musculus; experiment: Percent reduction in spleen weight in mice as compared to infected untreated controls; NA = Not Active; type: functional, organism-based; in short: as §1
Ovis aries [11] = experiment: Antibody stimulation by serum hemagglutininin titer over the titer for the infected placebo-treated control in sheep red blood cells at 50 mg/Kg of dose; NA = Not Active; type: functional, organism-based
Ovis aries [12] = experiment: Antibody stimulation by serum hemagglutininin titer over the titer for the infected placebo-treated control in sheep red blood cells at 200 mg/Kg of dose; value is 64/16; type: functional
Mus musculus [13] = experiment: Percent reduction in spleen weight in mice as compared to infected untreated controls at 200 mg/kg; type: functional; in short: as §1
Ovis aries [14] = experiment: Antibody stimulation by serum hemagglutininin titer over the titer for the infected placebo-treated control in sheep red blood cells at 100 mg/Kg of dose; value is 512/32; type: functional
Ovis aries [15] = experiment: Antibody stimulation by serum hemagglutininin titer over the titer for the infected placebo-treated control in sheep red blood cells at 25 mg/Kg of dose; value is 128/16; type: functional
Ovis aries [16] = experiment: Antibody stimulation by serum hemagglutininin titer over the titer for the infected placebo-treated control in sheep red blood cells at 100 mg/Kg of dose; value is 128/16; type: functional
Ovis aries [17] = species on record: Ovis aries; experiment: Antibody stimulation by serum hemagglutininin titer over the titer for the infected placebo-treated control in sheep red blood cells; NA=Not active; type: functional, organism-based
Ovis aries [18] = experiment: Antibody stimulation by serum hemagglutininin titer over the titer for the infected placebo-treated control in sheep red blood cells at 50 mg/Kg of dose; value is 256/32; type: functional
Ovis aries [19] = species on record: Ovis aries; experiment: Antibody stimulation by serum hemagglutininin titer over the titer for the infected placebo-treated control in sheep red blood cells; NA = Not active; type: functional, organism-based
Mus musculus [20] = experiment: Efficacy against a lethal virus challenge with an interferon sensitive virus, columbia SK was evaluated 14 days postinfection (oral dosing) as number of mice survived out of 15 tested; NT = Not tested; type: functional
Ovis aries [21] = experiment: Antibody stimulation by serum hemagglutininin titer over the titer for the infected placebo-treated control in sheep red blood cells at 50 mg/Kg of dose; value is 128/16; type: functional
Ovis aries [22] = experiment: Antibody stimulation by serum hemagglutininin titer over the titer for the infected placebo-treated control in sheep red blood cells at 25 mg/Kg of dose; value is 256/64; type: functional
Ovis aries [23] = experiment: Antibody stimulation by serum hemagglutininin titer over the titer for the infected placebo-treated control in sheep red blood cells at 200 mg/Kg of dose; value is 32/16; type: functional
Mus musculus [24] = experiment: Efficacy against a lethal virus challenge with an interferon sensitive virus, columbia SK was evaluated 14 days postinfection (oral dosing) as number of mice survived out of 20 tested; type: functional
Ovis aries [25] = experiment: Antibody stimulation by serum hemagglutininin titer over the titer for the infected placebo-treated control in sheep red blood cells at 50 mg/Kg of dose; value is 64/16; type: functional
Ovis aries [26] = experiment: Antibody stimulation by serum hemagglutininin titer over the titer for the infected placebo-treated control in sheep red blood cells at 200 mg/Kg of dose; value is 128/16; type: functional
Ovis aries [27] = experiment: Antibody stimulation by serum hemagglutininin titer over the titer for the infected placebo-treated control in sheep red blood cells at 50 mg/Kg of dose; value is 32/16; type: functional
Ovis aries [28] = experiment: Antibody stimulation by serum hemagglutininin titer over the titer for the infected placebo-treated control in sheep red blood cells at 25 mg/Kg of dose; value is 16/16; type: functional

Cl.O.c1cc2cc3ccc(OCCCN4CCCCC4)cc3nc2cc1OCCCN1CCCCC1
Antibody stimulation (Ovis aries [1]): 1024 | Survivors (Mus musculus [2]): 9 | Reduction (Mus musculus [3]): 74%

Cl.NCCOc1ccc2cc3ccc(OCCN)cc3nc2c1.O
Antibody stimulation (Ovis aries [4]): 32 | Reduction (Mus musculus [5]): 40% | Survivors (Mus musculus [2]): 1

CCN(CC)CCOc1ccc2cc3cc(N)c(OCCN(CC)CC)c(Cl)c3nc2c1Cl.Cl.O
Reduction (Mus musculus [6]): 55% | Antibody stimulation (Ovis aries [7]): 128

CCN(CC)CCOc1cc([N+](=O)[O-])c2cc3cc([N+](=O)[O-])c(OCCN(CC)CC)c(Cl)c3nc2c1Cl
Survivors (Mus musculus [2]): 3 | Antibody stimulation (Ovis aries [8]): 32 | Reduction (Mus musculus [3]): 46%

CNCCCOc1ccc2cc3ccc(OCCCNC)cc3nc2c1.Cl.O
Antibody stimulation (Ovis aries [4]): 32 | Reduction (Mus musculus [5]): 18% | Survivors (Mus musculus [2]): 8

c1cc2cc3ccc(OCCN4CCCC4)cc3nc2cc1OCCN1CCCC1
Survivors (Mus musculus [2]): 5 | Antibody stimulation (Ovis aries [9]): 64 | Reduction (Mus musculus [3]): 82%

CCNCCOc1ccc2cc3ccc(OCCNCC)cc3nc2c1.Cl.O
Antibody stimulation (Ovis aries [4]): 32 | Reduction (Mus musculus [5]): 89% | Survivors (Mus musculus [2]): 7

CCN(CC)CCOc1ccc2cc3cc([N+](=O)[O-])c(OCCN(CC)CC)c(Br)c3nc2c1Br
Reduction (Mus musculus [10]): inactive | Survivors (Mus musculus [2]): 5 | Antibody stimulation (Ovis aries [11]): inactive

CCCNCCOc1ccc2cc3ccc(OCCNCCC)cc3nc2c1.Cl.O
Antibody stimulation (Ovis aries [12]): 64 | Reduction (Mus musculus [5]): 101% | Survivors (Mus musculus [2]): 10

CC(C)NCCOc1ccc2cc3ccc(OCCNC(C)C)cc3nc2c1.Cl
Reduction (Mus musculus [13]): 96% | Antibody stimulation (Ovis aries [14]): 512 | Survivors (Mus musculus [2]): 15

CCN(CC)CCOc1ccc2cc3ccc(OCCN(CC)CC)c([N+](=O)[O-])c3nc2c1[N+](=O)[O-]
Reduction (Mus musculus [5]): 108% | Survivors (Mus musculus [2]): 1 | Antibody stimulation (Ovis aries [9]): 64

CCN(CC)CCCOc1ccc2cc3ccc(OCCCN(CC)CC)cc3nc2c1.Cl.O
Reduction (Mus musculus [5]): 72% | Antibody stimulation (Ovis aries [15]): 128 | Survivors (Mus musculus [2]): 13

CCN(CC)CCOc1ccc2cc3ccc(OCCN(CC)CC)c(Cl)c3nc2c1Cl
Antibody stimulation (Ovis aries [16]): 128 | Survivors (Mus musculus [2]): 7 | Reduction (Mus musculus [3]): 86%

CCC(CO)NCCCOc1ccc2cc3ccc(OCCCNC(CC)CO)cc3nc2c1.Cl.O (stereo unspecified)
Reduction (Mus musculus [5]): 74% | Antibody stimulation (Ovis aries [17]): inactive

CCN(CC)CCOc1ccc2cc3ccc(OCCN(CC)CC)cc3nc2c1.Cl.O
Reduction (Mus musculus [5]): 70% | Survivors (Mus musculus [2]): 15 | Antibody stimulation (Ovis aries [18]): 256

CCN(CC)CCOc1ccc2cc3ccc(OCCN(CC)CC)c(Br)c3nc2c1Br
Reduction (Mus musculus [13]): 92% | Survivors (Mus musculus [2]): 6 | Antibody stimulation (Ovis aries [9]): 64

CN(C)CCCCOc1ccc2cc3ccc(OCCCCN(C)C)cc3nc2c1.Cl.O
Survivors (Mus musculus [2]): 2 | Antibody stimulation (Ovis aries [19]): inactive | Reduction (Mus musculus [3]): 52%

CC(CCOc1ccc2cc3ccc(OCCC(C)N(C)C)cc3nc2c1)N(C)C (stereo unspecified)
Survivors (Mus musculus [20]): 5

CNCCOc1ccc2cc3ccc(OCCNC)cc3nc2c1.Cl
Antibody stimulation (Ovis aries [21]): 128 | Reduction (Mus musculus [5]): 86% | Survivors (Mus musculus [2]): 1

CCN(CC)CCOc1cc2nc3cc(OCCN(CC)CC)c(C)cc3cc2cc1C.Cl.O
Reduction (Mus musculus [5]): 21% | Survivors (Mus musculus [2]): 4 | Antibody stimulation (Ovis aries [22]): 256

CCNCCCOc1ccc2cc3ccc(OCCCNCC)cc3nc2c1.Cl.O
Reduction (Mus musculus [13]): 78% | Survivors (Mus musculus [2]): 7 | Antibody stimulation (Ovis aries [23]): 32

Cl.OCCNCCOc1ccc2cc3ccc(OCCNCCO)cc3nc2c1
Survivors (Mus musculus [2]): 3 | Antibody stimulation (Ovis aries [8]): 32 | Reduction (Mus musculus [3]): 35%

CCN(CC)CCOc1ccc2c(c1)C(=O)c1cc(OCCN(CC)CC)ccc1-2 [TILORONE]
Survivors (Mus musculus [24]): 5

O=P1(N(CCCl)CCCl)NCCCO1 (stereo unspecified) [CYCLOPHOSPHAMIDE ANHYDROUS]
Reduction (Mus musculus [6]): 102%

CCN(CC)CCOc1ccc2cc3cc([N+](=O)[O-])c(OCCN(CC)CC)c(Cl)c3nc2c1Cl
Reduction (Mus musculus [13]): 61% | Antibody stimulation (Ovis aries [25]): 64 | Survivors (Mus musculus [2]): 1

CCCCNCCOc1ccc2cc3ccc(OCCNCCCC)cc3nc2c1.Cl.O
Antibody stimulation (Ovis aries [26]): 128 | Reduction (Mus musculus [5]): 92% | Survivors (Mus musculus [2]): 7

CN1CCN(CCOc2ccc3cc4ccc(OCCN5CCN(C)CC5)cc4nc3c2)CC1
Antibody stimulation (Ovis aries [27]): 32 | Survivors (Mus musculus [2]): 1 | Reduction (Mus musculus [3]): 75%

CN(C)CCCOc1ccc2cc3ccc(OCCCN(C)C)cc3nc2c1.Cl.O
Antibody stimulation (Ovis aries [28]): 16 | Reduction (Mus musculus [13]): 54% | Survivors (Mus musculus [2]): 9

Cl.c1cc2cc3ccc(OCCN4CCCCC4)cc3nc2cc1OCCN1CCCCC1
Reduction (Mus musculus [5]): 62% | Antibody stimulation (Ovis aries [16]): 128 | Survivors (Mus musculus [2]): 5

CCCNCCCOc1ccc2cc3ccc(OCCCNCCC)cc3nc2c1.Cl.O
Reduction (Mus musculus [13]): 96% | Survivors (Mus musculus [2]): 13
